Data taken from ChEMBL document CHEMBL4364350, “Use of a fluorescence assay to determine relative affinities of semisynthetic aminoglycosides to small RNAs representing bacterial and mitochondrial A sites” (Bioorg Med Chem, 2019).
In brackets after ≈: the same amount, converted by molar mass.

Columns and labels:
[1] = Binding affinity to 5'-fluorescein-tagged Escherichia coli ribosomal A site wt-bac duplex RNA incubated for 2 mins by fluorescence spectrophotometric analysis
How it was run: (§1)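 The 5'-fluorescein-labelled strand was set to 1 μM in binding buffer (10 mM HEPES pH 7.4, 150 mM NaCl, 3 mM Na2EDTA). The complementary strand was annealed at 95 °C for 1 min, then cooled slowly overnight. Aminoglycoside was added in 12–15 aliquots of 2 μL, each followed by 2 min incubation. Excitation 490 nm; 520 nm emission was volume-corrected. Fraction bound was fitted to a quadratic equation for apparent Kd, from three independent trials.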

[2] = Selectivity ratio of IC50 for anti-ribosomal activity against human-bacterial hybrid ribosome containing human mitochondrial ribosome A site harboring wild type 12s rRNA to IC50 for anti-ribosomal activity against bacterial 70S hybrid ribosomes
[3] = Anti-ribosomal activity against human-bacterial hybrid ribosome containing human mitochondrial ribosome A site harboring wild type 12s rRNA assessed as inhibition of cell-free translation by dual luciferase reporter assay
[4] = tested on: human mitochondrial ribosome A site (mutant) RNA; test: Selectivity ratio of Kd for 5'-fluorescein-tagged human mitochondrial ribosome A site mutant duplex RNA to Kd for 5'-fluorescein-tagged Escherichia coli ribosomal A site wt-bac duplex RNA; format: toxicity
Escherichia coli [5] = test: Antibacterial activity against Escherichia coli AG001 incubated for overnight by broth microdilution assay; format: functional
Escherichia coli [6] = test: Potency index, ratio of paromomycin Kd to compound Kd for 5'-fluorescein-tagged Escherichia coli ribosomal A site wt-bac duplex RNA incubated for 2 mins by fluorescence spectrophotometric analysis
[7] = Binding affinity to 5'-fluorescein-tagged human mitochondrial ribosome A site mutant duplex RNA incubated for 2 mins by fluorescence spectrophotometry analysis; how it was run: as §1
[8] = Anti-ribosomal activity against human-bacterial hybrid ribosome containing human mitochondrial ribosome A site harboring A1555G mutant 12s rRNA assessed as inhibition of cell-free translation by dual luciferase reporter assay
[9] = tested on: human mitochondrial ribosomal A site (wild type) RNA; test: Selectivity ratio of Kd for 5'-fluorescein-tagged human mitochondrial ribosomal A site wt-duplex RNA to Kd for 5'-fluorescein-tagged Escherichia coli ribosomal A site wt-bac duplex RNA; format: toxicity
[10] = Binding affinity to 5'-fluorescein-tagged human mitochondrial ribosomal A site wt-duplex RNA incubated for 2 mins by fluorescence spectrophotometric analysis; how it was run: as §1
Bacterial 70S ribosome = test: Anti-ribosomal activity against bacterial 70S hybrid ribosomes assessed as inhibition of cell-free translation incubated for 35 mins by dual luciferase reporter assay; format: subcellular, Bacteria
[11] = Selectivity ratio of IC50 for anti-ribosomal activity against human-bacterial hybrid ribosome containing human mitochondrial ribosome A site harboring A1555G mutant 12s rRNA to IC50 for anti-ribosomal activity against bacterial 70S hybrid ribosomes
Escherichia coli [12] = test: Binding affinity to 5'-fluorescein-tagged Escherichia coli ribosomal A site wt-bac duplex RNA assessed as conformational change in RNA by measuring decrease in fluorescence intensity incubated for 2 mins by fluorescence spectrophotometric analysis; how it was run: as §1
[13] = Binding affinity to 5'-fluorescein-tagged bacterial ribosomal A site 27-nucleotide hairpin RNA construct by fluorescence analysis; parameters: species or system Bacteria

Compound	Kd [1] [nM]	Ratio IC50 [2]	IC50 [3] [µg/mL]	selectivity ratio [4]	MIC (Escherichia coli [5]) [µg/mL]	Ratio (Escherichia coli [6])	Kd [7] [nM]	IC50 [8] [µg/mL]	selectivity ratio [9]	Kd [10] [nM]	IC50 (Bacterial 70S ribosome) [nM]	Ratio IC50 [11]	inhibition (Escherichia coli [12]) [%]	Kd [13] [nM]
CCC[C@H]1[C@H](O)[C@@H](N)[C@@H](O[C@H]2[C@H](O[C@@H]3O[C@H](CO)[C@@H](O[C@H]4O[C@@H](CN)[C@@H](O)[C@H](O)[C@H]4N)[C@H]3O)[C@@H](O)[C@H](N)C[C@@H]2N)O[C@@H]1CO	2	5570	167 (≈ 260 µM)	2900	2 (≈ 3.12 µM)	2.5	5800	51 (≈ 79.5 µM)	13400	26900	46.7	1730	–	–
CCO[C@H]1[C@H](O)[C@@H](N)[C@@H](O[C@H]2[C@H](O[C@@H]3O[C@H](CO)[C@@H](O[C@H]4O[C@@H](CN)[C@@H](O)[C@H](O)[C@H]4N)[C@H]3O)[C@@H](O)[C@H](N)C[C@@H]2N)O[C@@H]1CO	30	1210	97 (≈ 151 µM)	287	16 (≈ 24.9 µM)	–	8600	120 (≈ 186 µM)	427	12800	124	1500	–	–
NC[C@@H]1O[C@H](O[C@H]2[C@@H](O)[C@H](O[C@@H]3[C@@H](O)[C@H](N)C[C@H](N)[C@H]3O[C@H]3O[C@H](CN)[C@@H](O)[C@H](O)[C@H]3N)O[C@@H]2CO)[C@H](N)[C@@H](O)[C@@H]1O [FRAMYCETIN]	1	200	–	100	–	–	100	–	1100	1100	–	20	20	5
NC[C@@H]1O[C@H](O[C@H]2[C@@H](O)[C@H](O[C@@H]3[C@@H](O)[C@H](N)C[C@H](N)[C@H]3O[C@H]3O[C@H](CO)[C@@H](O)[C@H](O)[C@H]3N)O[C@@H]2CO)[C@H](N)[C@@H](O)[C@@H]1O [PAROMOMYCIN]	5	1700	51 (≈ 82.8 µM)	560	4 (≈ 6.5 µM)	–	2800	6 (≈ 9.75 µM)	1300	6500	–	200	–	–
